Test results as given in paper PMC3961564 (The Journal of investigative dermatology, 2013).

Assays:
P3 (FN1853-1877) (human) = experiment: radioligand binding
[1] = biological target: anastellin (FN630-704) with a Cys-tag at the C-terminus (human); experiment: radioligand binding
[2] = biological target: FN668-704, second half of anastellin, with cysteine at the C-terminus (human); experiment: radioligand binding
P4 (FN2043-2076) (human) = experiment: radioligand binding
FN-null fibroblasts = experiment: FN-null cell survival on CBD/14 with peptide in solution; format: cell-based, mouse; conditions: serum-free DMEM, 1nM PDGF-BB, 3d, viable cells counted
Outline: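 Mouse FN-null fibroblasts were maintained in DMEM with 10% FBS. 96-well plates were precoated with 0.125μM GST-tagged CBD/14, blocked with 2% BSA for 2h and washed. Cells were seeded at 4,000/well for 4h at 37°C in serum-free DMEM, and BSA medium with soluble test compound ±1nM PDGF-BB was added. After 3d at 37°C, viable spread cells were counted in five 10x fields in three replicate wells (mean ± SD, n=15).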

cell growth = conditions: RWRPK by itself; ref Hocking et al., 2008; cited from earlier work
[3] = biological target: Recombinant PDGF-BB (platelet-derived growth factor-BB) (UniProt P01127); experiment: SPR
[4] = biological target: 125I-PDGF-BB (125I-radiolabeled platelet-derived growth factor-BB) (UniProt P01127 82-190, 125I label (site not stated)); experiment: radioligand binding
Chain of 125I-PDGF-BB (125I-radiolabeled platelet-derived growth factor-BB) (UniProt P01127 82-190, 125I label (site not stated)) (P01127 82-190): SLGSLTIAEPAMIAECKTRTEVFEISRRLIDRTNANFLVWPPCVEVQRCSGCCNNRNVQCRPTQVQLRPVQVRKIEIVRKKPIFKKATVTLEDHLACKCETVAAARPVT

Chain of 125I-PDGF-BB (125I-radiolabeled platelet-derived growth factor-BB) (from UniProt P01127 82-190) (ligand) (P01127 82-190): as above
Chain of Recombinant PDGF-BB (platelet-derived growth factor-BB) (P01127 82-190): as above

For “125I-PDGF-BB (125I-radiolabeled platelet-derived growth factor-BB) (from UniProt P01127 82-190) (ligand)”, the Kd (P3 (FN1853-1877) (human)) was 87 nM, the Kd [1] was 90 nM and the Kd [2] was 80 nM. For the same molecule, the Kd (P4 (FN2043-2076) (human)) was 56 nM.

For QPSHISKYILRWRPK [Peptide P5], the “FN-null cell survival on CBD/14, peptide in solution” value (“FN-null cell survival” for short) (FN-null fibroblasts) was “promoted PDGF-BB survival signals”.

With QWNAPQPSHISKYILRWRPK [Peptide P11] the “FN-null cell survival” value (FN-null fibroblasts) was “promoted PDGF-BB survival signals”.

For RWRPK, the “Cell growth” value (cell growth) is listed as “inhibits cell growth” and the “FN-null cell survival” value (FN-null fibroblasts) is listed as “does not collaborate with PDGF-BB”.

Molecule “anastellin (FN630-704) with a Cys-tag at the C-terminus (domain or fragment)” has a Kd [3] of 22.9 nM.

QPSHISKYILRWRPKNSVGRWKEAT [P1 (FN634-658)] gave a Kd [4] of 250 nM.

In the case of QLISHQQYGHQEVTRFDFTTTSTST [P2 (FN680-704)], the Kd [4] is reported as 110 nM.
